RBBP9 inhibitor: human RBBP9 inhibitors, primary screen, biochemical, fluorescence polarization, FP-Rh probe, HTS; Serine hydrolase RBBP9 (Homo sapiens), O75884; inhibition, % at 7.94 µM; recombinant RBBP9; 220,000 compounds, 0.2% hits;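 active = inhibition above the campaign mean of all tested compounds plus 3 SD, cut at about 14% in these data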;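 note: plate controls were DMSO wells with RBBP9 for no effect and wells lacking RBBP9 protein for full effect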
Target sequence (O75884 whole entry, looked up): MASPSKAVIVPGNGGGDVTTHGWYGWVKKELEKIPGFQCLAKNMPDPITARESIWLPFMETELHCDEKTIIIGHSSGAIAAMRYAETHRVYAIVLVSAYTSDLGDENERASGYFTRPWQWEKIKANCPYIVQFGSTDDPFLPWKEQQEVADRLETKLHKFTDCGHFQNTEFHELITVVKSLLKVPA
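Test system: recombinant human RBBP9; Timing: 30 min then 45 min, 25 °C; Detection: fluorescence polarization; Control set: RBBP9 with DMSO as uninhibited control, no-protein wells as full inhibition; Compound dosing: one concentration, 7.94 µM nominal, 0.794% DMSO; Probe or stimulus: FP-Rh activity-based probe, 375 nM before mixing.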
Cl transport mod: KCC2 cotransporter modulators, thallium flux, primary screen, cell-based, HEK293 KCC2, FluoZin-2 fluorescence, MLSMR. 190,000 compounds, 2.2% hits. KCC2 cells, thallium flux FluoZin-2 fluorescence. AID 1456, 2008. Solute carrier family 12 member 5 (Homo sapiens), Q9H2X9. B-score of Tl+ flux slope (higher = more flux/activation; lower = inhibition) at 10 µM;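 active = thallium flux slope and its plate-corrected score both differing from the plate sample mean at a set confidence after two filtering rounds, in either direction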;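 note: slope of fluorescence scaled to starting intensity during 10 to 20 s after thallium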
14-3-3 Bad PPI: inhibitors of 14-3-3 zeta/Bad binding, primary screen, biochemical, TR-FRET, bovine 14-3-3 zeta; 220,000 compounds, 0.71% hits; TR-FRET 14-3-3zeta/Dy647-pBad peptide displacement, 1 h; 14-3-3 protein zeta/delta (Bos taurus), P63103; inhibition, % at 21.7 µM;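 active = inhibition above about 70%, limit read from the data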;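 note: 0% = full 14-3-3 plus peptide FRET controls and 100% = background without 14-3-3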
ROMK mod: ROMK potassium channel modulators, primary screen, cell-based, thallium flux, MLSMR library. 130,000 compounds, 2% hits. Tet-inducible ROMK, thallium flux fluorescence; actives lie on both sides. B-score at 10 µM;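 active = signal ratio slope over the read window, or its plate-corrected B-score, at least 3 SD from the plate mean, either direction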;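 note: B-score of the F/F0 ratio slope over 7 to 12 s after thallium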
WT yeast gro inh: growth inhibition of WT strain, primary screen, mitochondrial fusion inhibitor project, WT and mutant strains, chemical genetic; mitochondrial fusion phenotypic screen; 190,000 compounds, 2.1% hits; inhibition, % at 10 µM; in the data active = inhibition above about 58%; tested in S. cerevisiae
NCF1 inh: p47phox/p22phox peptide binding inhibitors, primary screen, biochemical, uHTS, NADPH oxidase regulatory subunit | fluorescence polarization, 2 h | 220,000 compounds, 0.53% hits | inhibition, % at 24.7 µM | AID 1274, 2008;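 active = inhibition above about 30%, limit read from the data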;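 note: 0% = p47phox with labelled peptide and 100% = labelled peptide alone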
Target sequence (P14598 whole entry, looked up): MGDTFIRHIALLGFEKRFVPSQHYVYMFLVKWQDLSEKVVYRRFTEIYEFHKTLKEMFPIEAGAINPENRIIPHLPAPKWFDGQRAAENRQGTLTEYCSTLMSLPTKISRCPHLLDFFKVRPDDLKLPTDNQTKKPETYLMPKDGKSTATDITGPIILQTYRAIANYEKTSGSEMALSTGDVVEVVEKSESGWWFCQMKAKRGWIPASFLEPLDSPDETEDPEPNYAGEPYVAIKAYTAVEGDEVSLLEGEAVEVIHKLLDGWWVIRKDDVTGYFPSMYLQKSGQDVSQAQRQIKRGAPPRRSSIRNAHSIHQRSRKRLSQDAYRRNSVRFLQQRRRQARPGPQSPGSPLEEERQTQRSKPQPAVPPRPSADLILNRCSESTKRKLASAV
KCC2 sec1: KCC2 modulators in sodium-free buffer, confirmation, cell-based, HEK293 KCC2, thallium flux, secondary assay | 3,700 compounds, 15% hits | normalised thallium flux (F/F0 slope) at 10 µM | AID 1713, 2009 | FluoZin2 fluorescence; stronger effect = higher value | shares compounds with Cl transport mod;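 active = thallium flux slope above the same plate's solvent-only control mean plus 3 SD; inconclusive = the two replicate wells disagree; inactive = no significant difference from solvent-only control wells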
KCC2 bumet counter: thallium flux persisting under bumetanide in KCC2 cells, confirmation, counter-screen for KCC2 modulator project, cell-based, HEK293 KCC2, FluoZin2, secondary assay 3. HEK293-KCC2 + bumetanide/ouabain; stronger effect = higher value. 3,700 compounds, 49% hits. shares compounds with Cl transport mod. normalized thallium flux at 10 µM;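 active = thallium entry rate above the same plate's blocked-transporter control wells by more than 3 SD; inconclusive = the two repeat wells disagree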;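 note: raw slope of fluorescence over initial fluorescence between 10 and 20 s after thallium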
KCC2 sec2: KCC2 modulators without ouabain present, confirmation, cell-based, HEK293 KCC2, thallium flux, FluoZin2, secondary assay 2 | normalized thallium flux at 10 µM | thallium flux FluoZin2 fluorescence; actives lie on both sides; F/F0 rise rate, 10–20 s post-thallium | shares compounds with Cl transport mod | 3,700 compounds, 23% hits;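 active = thallium flux slope more than 3 SD above or below the plate's solvent-only control mean, mostly below; inconclusive = the two repeat wells disagreed; inactive = no significant shift from solvent-only controls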;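 note: raw slope with 0.1% DMSO as baseline and bumetanide as block control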
HEK counter1: thallium flux modulation in parental HEK cells, confirmation, counter-screen for KCC2 modulator project, cell-based, counterscreen 1; shares compounds with Cl transport mod; HEK293 parental cells, thallium flux FluoZin2, ouabain; baseline-ratio fluorescence slope, 10–20 s after thallium; 3,700 compounds, 46% hits; thallium flux rate (normalised fluorescence) at 10 µM;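 active = thallium flux rate significantly above the same plate's solvent-only control wells, beyond their mean plus 3 SD; inconclusive = the two replicate wells gave conflicting results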
KCC2 ouabain: KCC2 inhibitors and activators, ouabain retest, confirmation, HEK-KCC2 cells | shares compounds with Cl transport mod | HEK293-KCC2, thallium flux FluoZin2 fluorescence; bidirectional: low = inhibitor, high = activator | raw Tl+ flux slope (below DMSO = inhibition, above = activation) at 10 µM | 3,700 compounds, 48% hits | AID 1717, 2009;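 active = thallium flux slope beyond 3 SD from same-plate DMSO control mean in most replicates, usually higher, sometimes lower; inconclusive = repeat tests gave conflicting results; inactive = no significant difference from controls in most replicates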;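 note: slope of initial-normalized fluorescence between seconds 10 and 20 after thallium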
HEK counter2: native HEK Tl+ uptake effects, second counter-screen – HEK cells, counterscreen 2, counter-screen for KCC2 modulator project, confirmation; AID 1718, 2009; thallium flux slope at 10 µM; HEK293 parental, thallium flux FluoZin-2 fluorescence slope; 3,700 compounds, 33% hits; shares compounds with Cl transport mod;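 active = thallium flux slope above the same plate's solvent-control mean plus 3 SD in both duplicate wells; inconclusive = duplicate wells that disagreed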;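 note: run without ouabain in cells lacking the KCC2 cotransporter; slope of fluorescence scaled to its starting value between 10 and 20 s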
Starred values were filed as active, the others as inactive; ? = inconclusive; . = not tested or not shown. Only some compounds are listed: those with a hit (about 5.8% of all), similar ones and a draw of the others.

SMILES | RBBP9 inhibitor | Cl transport mod | 14-3-3 Bad PPI | ROMK mod | WT yeast gro inh | NCF1 inh | KCC2 sec1 | KCC2 bumet counter | KCC2 sec2 | HEK counter1 | KCC2 ouabain | HEK counter2
O=C(N/N=C/c1ccc(-c2cccc(C(F)(F)F)c2)o1)c1ccccc1O | -7 | 4.8* | 20 | -0.81 | 7 | -29 | 0.0069 | 0.029* | 0.033 | 0.016* | ? | 0.019*
CCOc1cc(C2NN=C(c3ccccc3)S2)ccc1OCc1ccccc1Cl (stereo unspecified) | -7 | 6* | -9 | -0.46 | 1 | -11 | 0.0085 | 0.0045 | 0.031 | 0.0077 | 0.019 | 0.01
CCOc1ccc(NC(=S)NC(=O)c2ccco2)cc1 | -5 | 184* | -6 | . | . | -4 | 0.063* | 0.18* | 0.048* | 0.11* | 0.098* | 0.041*
CCOc1ccc(S(=O)(=O)NCCSCc2ccco2)cc1 | -2 | . | -5 | -1.4 | -6 | -3 | 0.019 | 0.0044 | 0.027 | 0.0069 | 0.015 | 0.011
O=C(NC(=S)N1CCN(C2CCCCC2)CC1)c1ccccc1 | -5 | 35* | -11 | 0.044 | 0 | -2 | 0.033* | 0.053* | 0.047* | 0.03* | 0.038* | 0.035*
S=c1[nH]nc(-c2ccccn2)n1/N=C/c1ccc(-c2ccccc2Br)o1 | 8 | 84* | -11 | 0.12 | 27 | 10 | 0.006 | 0.14* | 0.17* | 0.14* | 0.14* | 0.15*
O=C(Cn1cnc2c(nnn2Cc2ccc(F)cc2)c1=O)NCc1ccco1 | -12 | -4.5* | 7 | 0.013 | -5 | 8 | 0.0069 | 0.0048 | 0.024* | 0.0075 | 0.017* | 0.01
CCOc1ccc(CCNC(=O)C2CCC(=O)N2CCc2ccccc2)cc1OCC (stereo unspecified) | -2 | . | -12 | . | 17 | -13 | 0.016 | 0.004 | 0.031 | 0.0069 | 0.016 | 0.0098
O=C(c1cc([N+](=O)[O-])ccc1N1CCCCC1)N1CCc2ccccc21 | -2 | -1.5 | 8 | . | 11 | -3 | . | . | . | . | . | .
NS(=O)(=O)c1ccc(CNC(=O)c2csc3c2CCCC3)cc1 | -8 | 0.26 | -2 | -0.67 | -5 | -3 | . | . | . | . | . | .
CCOc1ccccc1N(C)C(=O)c1nn(-c2ccc(OC)cc2OC)c(=O)c2ccccc12 | -4 | -2 | 2 | -0.32 | -2 | -1 | . | . | . | . | . | .
CCOC(=O)Nc1sc2c(c1C(=O)OCC)CCC2 | 5 | 0.44 | -12 | -0.99 | -3 | -17 | . | . | . | . | . | .
NC(=O)CC(NC(=O)Cc1cccc2ccccc12)c1ccc(N2CCN(c3ccc(F)cc3)CC2)c([N+](=O)[O-])c1 (stereo unspecified) | . | 0.029 | 9 | . | . | 10 | . | . | . | . | . | .
NC(=O)/C(=N\OC(=O)c1ccco1)c1nc(-c2ccc(Br)cc2)cs1 | -10 | 3.7* | 6 | . | 3 | -14 | 0.0075 | 0.013* | 0.025* | 0.011* | 0.018 | 0.0087
C(=N\N(c1ccccc1)c1ccccc1)/c1ccc(N2CCOCC2)s1 | -6 | 0.71 | -9 | 0.62 | -42 | -26 | . | . | . | . | . | .
O=C(NNC(=S)Nc1ccccc1)c1ccncc1 | -6 | 0.42 | 3 | -0.13 | 3 | -20 | . | . | . | . | . | .
COCCNC(=O)CN(c1cc(C(F)(F)F)ccc1Cl)S(C)(=O)=O | -1 | -4* | -3 | . | -10 | -7 | 0.0085 | ? | 0.028 | ? | 0.019 | 0.011
CC(C)c1nnc(NC(=O)c2cccnc2)s1 | 0 | 7.8* | -4 | 0.44 | 10 | 16 | 0.016 | 0.0051 | 0.027 | 0.0073 | 0.016 | 0.011
COc1ccc(N(CC(=O)O)S(=O)(=O)c2ccc(C)cc2)cc1Cl | -8 | . | -3 | -0.12 | -2 | -3 | . | . | . | . | . | .
c1ccc(Oc2c3ccccc3nc3ccccc23)cc1 | 2 | . | -3 | . | . | -15 | . | . | . | . | . | .
COc1ccc(/C=C(/NC(=O)c2ccco2)C(=O)N2CCCC2=O)cc1 | -3 | 0.0059 | -10 | 0.14 | 0 | -5 | . | . | . | . | . | .
O=S(=O)(c1ccc(Cl)cc1)N(CCCN1CCOCC1)Cc1cccs1 | -10 | . | 44 | -0.4 | 5 | -13 | 0.017 | 0.0042 | 0.029 | ? | 0.015 | 0.0099
Cc1ccccc1-c1nc(CS(=O)CC(=O)NCc2ccccc2)c(C)o1 (stereo unspecified) | -3 | . | 6 | . | -4 | -13 | 0.006 | ? | 0.024* | 0.0067 | ? | 0.011
O=C(N/N=C/c1ccc([N+](=O)[O-])cc1)c1cc(C2CC2)nc2ccccc12 | 1 | 0.23 | 6 | . | . | -8 | . | . | . | . | . | .
CCOc1cc(/C=C(/NC(C)=O)C(=O)O)cc(Cl)c1OCc1cccc(Br)c1 | 0 | -0.27 | 18 | 1.5 | . | -14 | . | . | . | . | . | .
Cc1ccc(Cn2c(SCC(N)=O)nc3c2c(=O)n(C)c(=O)n3C)cc1 | 5 | 4.8* | -3 | 0.29 | -10 | -7 | 0.0064 | ? | 0.034 | 0.0075 | 0.019 | 0.011
COc1ccc(/C=C/C(=O)NC(=S)NNC(=O)c2cc(OC)c(OC)c(OC)c2)cc1 | -9 | 4.5* | -10 | 0.13 | . | 5 | 0.0094 | ? | 0.032 | 0.0042 | 0.021 | 0.01

Compound activity from PubChem.
